What was measured:
[1] = Distribution co-efficient, log D of the compound at pH 1 by reversed-phase thin-layer chromatographic method; assay type: physicochemical; details: buffer
Outline: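 Reversed-phase thin-layer chromatography at pH 1, mobile phase MeOH/HCl (70/30).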

[2] = biological target: Botulinum neurotoxin type A (Clostridium botulinum) (UniProt P0DPI0); test: (§1) Inhibition of Clostridium botulinum BoNT/A light chain using P39 as substrate preincubated for 10 mins followed by substrate addition measured after 10 mins by HPLC method
[3] = biological target: T1, Botulinum neurotoxin type A (Clostridium botulinum, UniProt P0DPI0); test: as §1
[4] = biological target: Botulinum neurotoxin type A (Clostridium botulinum) (UniProt P0DPI0); test: Inhibition of Clostridium botulinum BoNT/A holotoxin-mediated SNAP-25 cleavage in mouse HBG3 cell-derived motor neurons assessed as full length of SNAP-25 at 10 uM preincubated for 30 mins followed by intoxication measured after 4 hrs by Western blot method relative to control; set-up: scale not given: the % may be the effect or the level left
[5] = biological target: Botulinum neurotoxin type A (Clostridium botulinum) (UniProt P0DPI0); test: Inhibition of Clostridium botulinum BoNT/A light chain at 20 uM using P39 as substrate preincubated for 10 mins followed by substrate addition measured after 10 mins by HPLC method relative to control
Outline: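 Purified BoNT/A light chain (20 nM) with 0.2 mg/mL BSA in 50 mM HEPES pH 7.4, preincubated with compound for 10 min at room temperature. Cleavage fragments were separated by reversed-phase HPLC (214/280 nm). Percent inhibition was taken from fragment peak areas with vs without compound. Mean of three experiments.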

[6] = biological target: Botulinum neurotoxin type A (Clostridium botulinum) (UniProt P0DPI0); test: Inhibition of Clostridium botulinum BoNT/A holotoxin-mediated SNAP-25 cleavage in mouse HBG3 cell-derived motor neurons assessed as full length of SNAP-25 at 20 uM preincubated for 30 mins followed by intoxication measured after 4 hrs by Western blot method relative to control; set-up: scale not given: the % may be the effect or the level left
[7] = biological target: Botulinum neurotoxin type A (Clostridium botulinum) (UniProt P0DPI0); test: (§2) Inhibition of Clostridium botulinum BoNT/A holotoxin-mediated SNAP-25 cleavage in mouse HBG3 cell-derived motor neurons preincubated for 30 mins followed by intoxication measured after 4 hrs by Western blot method
[8] = biological target: Botulinum neurotoxin type A (Clostridium botulinum) (UniProt P0DPI0); test: Inhibition of Clostridium botulinum BoNT/A holotoxin-mediated SNAP-25 cleavage in mouse HBG3 cell-derived motor neurons assessed as full length of SNAP-25 at 20 uM treated at 60 mins post intoxication by Western blot method relative to control; set-up: scale not given: the % may be the effect or the level left
Mus musculus [9] = test: Toxicity in mouse assessed as effect on behavior at 160 mg/kg, po administered for 3 days measured 2 times a day for 30 days; assay type: organism-based; details: in vivo, 720 h
Outline: (§3)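 Groups of five healthy mice were dosed per os for three consecutive days, suspended in 0.5% hydroxyethylcellulose–0.1% Tween 80. Behaviour and appearance were monitored twice daily for 30 days, with survival assessed at 30 days. Non-toxic was defined as all 5 surviving with normal appearance and behaviour.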

Mus musculus [10] = test: Toxicity in mouse assessed as effect on appearance at 160 mg/kg, po administered for 3 days measured 2 times a day for 30 days; assay type: organism-based; details: in vivo, 720 h; outline: as §3
[11] = biological target: T1, Botulinum neurotoxin type A; test: as §2
Mus musculus [12] = test: Toxicity in mouse assessed as effect on survival at 160 mg/kg, po administered for 3 days measured after 30 days; assay type: organism-based; details: in vivo, 720 h; outline: as §3
[13] = biological target: Botulinum neurotoxin type A (Clostridium botulinum) (UniProt P0DPI0); test: Inhibition of Clostridium botulinum BoNT/A holotoxin-mediated SNAP-25 cleavage in mouse HBG3 cell-derived motor neurons assessed as full length of SNAP-25 at 20 uM treated at 30 mins post intoxication by Western blot method relative to control; set-up: scale not given: the % may be the effect or the level left
[14] = Distribution co-efficient, log D of the compound at pH 10 by reversed-phase thin-layer chromatographic method; assay type: physicochemical; details: buffer
Outline: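 Reversed-phase thin-layer chromatography at pH 10, mobile phase acetone/NH3/H2O (85/5/10).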

[15] = biological target: Botulinum neurotoxin type A (Clostridium botulinum) (UniProt P0DPI0); test: Inhibition of Clostridium botulinum BoNT/A holotoxin-mediated SNAP-25 cleavage in mouse HBG3 cell-derived motor neurons assessed as full length of SNAP-25 at 16 uM treated at 30 mins post intoxication by Western blot method relative to control; set-up: scale not given: the % may be the effect or the level left
[16] = biological target: Botulinum neurotoxin type A (Clostridium botulinum) (UniProt P0DPI0); test: Inhibition of Clostridium botulinum BoNT/A holotoxin-mediated SNAP-25 cleavage in mouse HBG3 cell-derived motor neurons assessed as full length of SNAP-25 at 8 uM preincubated for 30 mins followed by intoxication measured after 4 hrs by Western blot method relative to control; set-up: scale not given: the % may be the effect or the level left
[17] = biological target: Botulinum neurotoxin type A (Clostridium botulinum) (UniProt P0DPI0); test: Inhibition of Clostridium botulinum BoNT/A holotoxin-mediated SNAP-25 cleavage in mouse HBG3 cell-derived motor neurons assessed as full length of SNAP-25 at 64 uM treated at 30 mins post intoxication by Western blot method relative to control; set-up: scale not given: the % may be the effect or the level left
[18] = biological target: Botulinum neurotoxin type A (Clostridium botulinum) (UniProt P0DPI0); test: Inhibition of Clostridium botulinum BoNT/A holotoxin-mediated SNAP-25 cleavage in mouse HBG3 cell-derived motor neurons assessed as full length of SNAP-25 at 16 uM preincubated for 30 mins followed by intoxication measured after 4 hrs by Western blot method relative to control; set-up: scale not given: the % may be the effect or the level left

Structure (SMILES) | chromatographic logD [1] | inhibition [2] | IC50 [3] [µM] | Activity [4] [%] | inhibition [5] [%] | Activity [6] [%] | inhibition [7] | Activity [8] [%] | Activity (Mus musculus [9]) | Activity (Mus musculus [10]) | IC50 [11] [µM] | Activity (Mus musculus [12]) | Activity [13] [%] | chromatographic logD [14] | Activity [15] [%] | Activity [16] [%] | Activity [17] [%] | Activity [18] [%]
CC(=O)O[C@H]1C[C@H]2[C@@H]([C@H](OC(C)=O)C[C@@H]3C[C@H](N)CC[C@@]32C)[C@@H]2CC[C@H]([C@H](C)CCCN(C)CCCC(C)Nc3ccnc4ccccc34)[C@@]12C (mixture of isomers) | 2.38 | Dose-dependent effect | 0.7 | 20 | 85 | 41 | Dose-dependent effect | – | – | – | – | – | – | – | – | – | – | –
N#Cc1ccc(-c2ccc(-c3ccc(CNCCCCCCCCNc4ccnc5ccccc45)cc3)s2)cc1 | 3.42 | Dose-dependent effect | 6.8 | 31 | 77 | 70 | Dose-dependent effect | 19 | Non-Toxic | Non-Toxic | 10 to 20 | Non-Toxic | 20 | – | – | – | – | –
CN(CCCCCCCCNc1ccnc2ccccc12)Cc1ccc(-c2ccc(-c3ccc(C#N)cc3)s2)cc1 | 3.33 | – | – | 54 | 35 | 60 | Dose-dependent effect | 22 | Non-Toxic | Non-Toxic | 5 to 10 | Non-Toxic | 34 | – | – | – | – | –
N#Cc1ccc(-c2ccc(-c3ccc(CNCCCCNc4ccnc5ccccc45)cc3)s2)cc1 | 2.93 | Dose-dependent effect | 9.3 | 18 | 67 | 39 | Dose-dependent effect | – | – | – | – | – | – | – | – | – | – | –
CC(=O)O[C@H]1C[C@H]2[C@@H]([C@H](OC(C)=O)C[C@@H]3C[C@H](N)CC[C@@]32C)[C@@H]2CC[C@H]([C@H](C)CCCNCCCC(C)Nc3ccnc4ccccc34)[C@@]12C (mixture of isomers) | 2.28 | Dose-dependent effect | 2.7 | 67 | 71 | 69 | Dose-dependent effect | 22 | – | – | – | – | 38 | – | – | – | – | –
N#Cc1ccc(-c2ccc(-c3ccc(CNCCCCCCNc4ccnc5ccccc45)cc3)s2)cc1 | 3.08 | Dose-dependent effect | 3.4 | 22 | 70 to 80 | 48 | Dose-dependent effect | – | – | – | – | – | – | – | – | – | – | –
CC(CCN(C)CC12CC3CC(CC(C3)C1)C2)Nc1ccnc2cc(Cl)ccc12 (stereo not drawn) | – | Dose-dependent effect | 11.7 | 63 | 67 | 72 | Dose-dependent effect | 16 | – | – | < 10 | – | 15 | 3.47 | – | – | – | –
N#Cc1ccc(-c2ccc(-c3cccc(CNCCCCCCNc4ccnc5ccccc45)c3)s2)cc1 | 3.08 | Dose-dependent effect | 8.7 | 46 | 68 | 71 | Dose-dependent effect | – | – | – | – | – | – | – | – | – | – | –
CC(=O)O[C@H]1C[C@H]2[C@@H]([C@H](OC(C)=O)C[C@@H]3C[C@H](N)CC[C@@]32C)[C@@H]2CC[C@H]([C@H](C)CCCNC(C)CCCNc3ccnc4ccccc34)[C@@]12C (mixture of isomers) | 2.21 | Dose-dependent effect | 3 | 86 | 75 | 87 | Dose-dependent effect | 22 | – | – | – | – | 50 | – | – | – | – | –
CC(CCCNCc1ccc(-c2csc3ccc(F)cc23)cc1)Nc1ccnc2ccccc12 (stereo not drawn) | – | Dose-dependent effect | 8.8 | 62 | 69 | 62 | Dose-dependent effect | – | – | – | – | – | – | 3.98 | – | – | – | –
CC(=O)O[C@H]1C[C@H]2[C@@H]([C@H](OC(C)=O)C[C@@H]3C[C@H](NCCCCCCNc4ccnc5cc(Cl)ccc45)CC[C@@]32C)[C@@H]2CC[C@H]([C@H](C)CCCNCCCCCCNc3ccnc4cc(Cl)ccc34)[C@@]12C | – | Dose-dependent effect | 12.4 | 70 | 90 | 84 | Dose-dependent effect | 20 | – | – | – | – | 36 | – | – | – | – | –
CC(CCCN(C)Cc1ccc(-c2csc3ccc(C#N)cc23)cc1)Nc1ccnc2ccccc12 (stereo not drawn) | – | – | – | 59 | 27 | 64 | Dose-dependent effect | – | – | – | 10 to 20 | – | – | 3.42 | – | – | – | –
CN(CCCNc1ccnc2cc(Cl)ccc12)CC12CC3CC(CC(C3)C1)C2 | – | Dose-dependent effect | 8.8 | 51 | 71 | 56 | Dose-dependent effect | 39 | – | – | – | – | 46 | 3.24 | – | – | – | –
N#Cc1ccc2scc(-c3ccc(CNCCCCCCNc4ccnc5ccccc45)cc3)c2c1 | – | Dose-dependent effect | 3.3 | 36 | 75 | 43 | Dose-dependent effect | – | – | – | – | – | – | 3.85 | – | – | – | –
C[C@H](CCCNCCCCNc1ccnc2cc(Cl)ccc12)[C@H]1CC[C@H]2[C@@H]3[C@H](O)C[C@@H]4C[C@H](N)CC[C@]4(C)[C@H]3C[C@H](O)[C@]12C | 2.97 | – | – | 46 | 48 | – | Dose-dependent effect | – | – | – | 8 to 16 | – | – | – | 49 | 58 | 69 | 58
CC(=O)O[C@H]1C[C@H]2[C@@H]([C@H](OC(C)=O)C[C@@H]3C[C@H](N)CC[C@@]32C)[C@@H]2CC[C@H]([C@H](C)CCCNCCCCNc3ccnc4ccccc34)[C@@]12C | 2.14 | Dose-dependent effect | 5.7 | 28 | 80 | 67 | Dose-dependent effect | 49 | – | – | 10 to 20 | – | 48 | – | – | – | – | –
CC(CCCNc1ccnc2ccccc12)NCc1ccc(-c2csc3ccc(F)cc23)cc1 (stereo not drawn) | – | Dose-dependent effect | 7.4 | 58 | 75 | 68 | Dose-dependent effect | 17 | Non-Toxic | Non-Toxic | 10 to 20 | Non-Toxic | 16 | 3.85 | – | – | – | –
CC(CCNc1ccnc2cc(Cl)ccc12)NCC12CC3CC(CC(C3)C1)C2 (stereo not drawn) | – | Dose-dependent effect | 2.7 | 29 | 65 | 30 | Dose-dependent effect | – | – | – | – | – | – | 3.4 | – | – | – | –
CC(=O)O[C@H]1C[C@H]2[C@@H]([C@H](OC(C)=O)C[C@@H]3C[C@H](N)CC[C@@]32C)[C@@H]2CC[C@H]([C@H](C)CCCN(C)CCCCNc3ccnc4ccccc34)[C@@]12C | 2.11 | Dose-dependent effect | 1.5 | 70 | 52 | 69 | Dose-dependent effect | – | – | – | – | – | – | – | – | – | – | –

Source: ChEMBL document CHEMBL4024803, “New Steroidal 4-Aminoquinolines Antagonize Botulinum Neurotoxin Serotype A in Mouse Embryonic Stem Cell Derived Motor Neurons in Postintoxication Model” (J Med Chem, 2018)
